Measured values as given in ChEMBL document CHEMBL1138022, “Structurally simplified macrolactone analogues of halichondrin B” (Bioorg Med Chem Lett, 2004).
pIC50: −log10 of the molar value.

What was measured:
[1] = test system: P388; experiment: Fold resistance calculated as the inhibition concentration ratio between retrovirally transformed P388/VMDRC.04 and parental P388 cells; type: functional
How it was run: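 P-glycoprotein-mediated efflux assessed in murine P388/VMDRC.04, a retrovirally transformed multidrug-resistant subline of P388/S leukemia cells, alongside parental P388 cells. Growth inhibition IC50 was measured in each line. Fold resistance is the IC50 ratio of P388/VMDRC.04 to parental P388.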

[2] = test system: U-937; experiment: In vitro inhibitory concentration required to inhibit the growth of U937 cells was determined by mitotic block reversibility assay; type: functional; details: Homo sapiens
How it was run: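 Reversibility assay in human histiocytic lymphoma U937 cells. After drug washout, flow cytometry scored whether a complete mitotic block was still maintained 10 h later.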

[3] = test system: DLD-1; experiment: In vitro inhibitory concentration required to inhibit the growth of DLD-1 cells under continuous exposure conditions for 3-4 days; type: functional, cell-based; details: Homo sapiens
How it was run: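 Human colon cancer DLD-1 cells were exposed to compound continuously for 3–4 days and growth inhibition was measured. IC50 is given ± SEM, with n the number of experiments.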

Structure (SMILES): C=C1C[C@@H]2CC[C@@]34C[C@@H]5O[C@@H]6C(O[C@H]7CC[C@H](CC(=O)O[C@@H]8[C@@H](OC)[C@H](O)[C@H](CCO)O[C@H]8C[C@H]8O[C@@H](CC[C@@H]1O2)C[C@@H](C)C8=C)O[C@@H]7[C@@H]6O3)[C@H]5O4
- FR [1]: 10
- IC99 [2]: 0.3 µM
- pIC50 [3]: 8.74

Structure (SMILES): C=C1C[C@@H]2CC[C@@]34C[C@@H]5O[C@@H]6C(O[C@H]7CC[C@H](CC(=O)O[C@@H]8[C@@H](OC)[C@H](OC)[C@H](CCO)O[C@H]8C[C@H]8O[C@@H](CC[C@@H]1O2)C[C@@H](C)C8=C)O[C@@H]7[C@@H]6O3)[C@H]5O4
- FR [1]: 2.6
- IC99 [2]: > 1 µM
- pIC50 [3]: 8.68
